In PubChem BioAssay AID624067 (The Scripps Research Institute Molecular Screening Center, 2012):
Values joined by “and” are separate entries in the source; they are usually repeats but may differ in a detail not shown here. Equal values may be shown once.

target: Insulin-degrading enzyme (Homo sapiens) (UniProt P14735); test: inhibitors of wild-type recombinant IDE, late-stage follow-up, counter-screen for IDE inhibitor project, biochemical, fluorescence polarization, run by assay provider (AID 624067); details: FAbetaB cleavage
Sequence (P14735 whole entry, looked up): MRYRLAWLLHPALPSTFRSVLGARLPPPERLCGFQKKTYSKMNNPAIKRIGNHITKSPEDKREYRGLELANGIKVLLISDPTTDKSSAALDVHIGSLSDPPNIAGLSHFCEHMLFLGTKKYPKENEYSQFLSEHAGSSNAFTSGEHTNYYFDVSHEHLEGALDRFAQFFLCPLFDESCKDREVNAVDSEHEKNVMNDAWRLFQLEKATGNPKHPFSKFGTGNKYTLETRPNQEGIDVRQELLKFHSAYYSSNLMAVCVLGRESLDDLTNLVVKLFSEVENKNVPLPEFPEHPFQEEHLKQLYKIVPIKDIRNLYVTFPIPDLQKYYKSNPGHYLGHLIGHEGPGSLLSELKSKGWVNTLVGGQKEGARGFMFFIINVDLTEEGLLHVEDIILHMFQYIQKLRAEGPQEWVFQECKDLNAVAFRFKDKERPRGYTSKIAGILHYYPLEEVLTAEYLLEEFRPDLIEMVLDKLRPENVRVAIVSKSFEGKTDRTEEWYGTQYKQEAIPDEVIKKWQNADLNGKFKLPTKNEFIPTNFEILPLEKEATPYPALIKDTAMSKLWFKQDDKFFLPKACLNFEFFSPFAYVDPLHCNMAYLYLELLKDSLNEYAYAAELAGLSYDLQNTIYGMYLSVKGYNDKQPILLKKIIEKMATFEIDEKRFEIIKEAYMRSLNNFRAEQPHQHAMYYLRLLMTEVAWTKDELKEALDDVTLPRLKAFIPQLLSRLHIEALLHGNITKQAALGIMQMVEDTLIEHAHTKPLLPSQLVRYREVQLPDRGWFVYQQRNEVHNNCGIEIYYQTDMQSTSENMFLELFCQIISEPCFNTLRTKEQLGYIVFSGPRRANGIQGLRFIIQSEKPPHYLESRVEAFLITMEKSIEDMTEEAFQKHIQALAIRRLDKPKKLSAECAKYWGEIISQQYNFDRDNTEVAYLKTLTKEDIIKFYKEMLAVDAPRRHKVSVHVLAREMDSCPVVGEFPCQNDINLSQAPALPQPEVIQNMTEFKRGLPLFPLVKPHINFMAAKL
In short: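 Material: recombinant WT human IDE / Quantity: IDE 1 nM final / Also added: FAbetaB substrate 100 nM / Compound dosing: 10 semi-log points, top 100 µM / Incubation: reaction at 22 °C / Signal: fluorescence polarization (ex 485 nm, em 525 nm) after avidin/1,10-phenanthroline stop / Benchmarks: high control with reference IDE inhibitor Ii1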

Row | Structure (SMILES) | IC50
1 | O=c1c2ccccc2sn1-c1cc(S(=O)(=O)N2CCOCC2)ccc1N1CCOCC1 | 1.4 µM
2 | O=C(Nc1cccc(C(F)(F)F)c1)c1csc(-c2ccncc2)n1 | 5.3 µM
3 | Clc1cccc(-c2nnc(SCc3nc4ccccc4[nH]3)n2Cc2ccco2)c1 | 3.9 µM

Results, then the compound that gave them:

Row | IC50 | Structure (SMILES)
4 | 5.7 µM and 8.9 µM | Cc1cccc(-c2nnc(SCc3nc4ccccc4[nH]3)n2Cc2ccco2)c1
5 | 1.9 µM and > 33 µM (inactive) | COc1ccc(C(=O)N2CCN(C(=O)C3COc4ccccc4O3)CC2)cc1OC (stereo not given)
